Measurements as given in ChEMBL document CHEMBL1926589, “2-Anilinonicotinyl linked 2-aminobenzothiazoles and [1,2,4]triazolo[1,5-b] [1,2,4]benzothiadiazine conjugates as potential mitochondrial apoptotic inducers” (Bioorg Med Chem, 2011).
Calls of active or inactive are those of the source. The rule behind the calls is not given here.

Experiments:
HeLa = test: Induction of apoptosis in human HeLa cells assessed as DNA ladder formation at 10 uM after 24 hrs by agarose gel electrophoresis; type: functional, cell-based
Method in brief: (§1)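 Cells treated 24 h, then 2 x 10^6 cells lysed (Triton X-100 buffer, pH 8.0) with RNase at 37 °C for 90 min and proteinase-K at 50 °C for 1 h. DNA phenol/chloroform-extracted and ethanol-precipitated, then run on 1.8% agarose at 50 V for 1.5 h in TAE. Ladders viewed under UV.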

A549 = test: Growth inhibition of human A549 cells at 10 uM by sulforhodamine B assay; type: functional; conditions: read-out: GI
Method in brief: (§2)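 Single-dose 10 µM screen by sulforhodamine B assay, reported as percent inhibition of cell proliferation. Cells grown in medium with 10% heat-inactivated FBS at 37 °C, 5% CO2, and treated at about 70% confluence or in log phase. Compounds dissolved in DMSO; controls received vehicle (<0.5% v/v).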

HL-60 [1] = test: Growth inhibition of human HL60 cells after 48 hrs by MTT assay; type: functional, cell-based; conditions: HL-60, 48 h
CV-1 = test: Growth inhibition of african green monkey CV1 cells after 48 hrs by MTT assay; type: cell-based; conditions: Chlorocebus aethiops, CV-1, 48 h
HL-60 [2] = test: Inhibition of Bcl-2 expression in human HL60 cells at 1 uM after 24 hrs by Western blotting; type: functional, cell-based
Method in brief: (§3)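 HL-60 cells treated 24 h and lysed in RIPA buffer on ice; protein measured by Bradford against a BSA standard. 50 µg resolved by SDS-PAGE and transferred to PVDF, blocked in 5% milk/TBST, then primary antibodies 1:1000 for 2 h and HRP secondary 1:1000 for 1 h. ECL detection with β-actin as loading control; bands quantified by densitometry.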

HL-60 [3] = test: Induction of apoptosis in human HL60 cells assessed as DNA ladder formation at 1 uM after 24 hrs by agarose gel electrophoresis; type: functional, cell-based; method in brief: as §1
SK-N-SH = test: Growth inhibition of human SK-N-SH cells at 10 uM by sulforhodamine B assay; type: functional; conditions: read-out: GI; method in brief: as §2
HL-60 [4] = test: Induction of apoptosis in human HL60 cells assessed as late apoptotic cells at 1 uM after 24 hrs using Annexin V-FITC and propidium iodide staining by flow cytometry relative to control; type: functional
Method in brief: (§4)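 HL-60 cells (1 x 10^5 per 1.5 mL) treated 24 h, washed twice in PBS and stained in binding buffer with annexin V-FITC and PI. Flow cytometry with FITC in FL-1 (530 nm) and PI in FL-2 (585 nm), using quadrant statistics: lower right taken as apoptotic, upper right as post-apoptotic necrotic. Representative of three independent experiments.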

IMR-32 = test: Growth inhibition of human IMR32 cells at 10 uM by sulforhodamine B assay; type: functional; conditions: read-out: GI; method in brief: as §2
SiHa [5] = test: Induction of apoptosis in human SiHa cells assessed as DNA ladder formation at 10 uM after 24 hrs by agarose gel electrophoresis; type: functional, cell-based; method in brief: as §1
HL-60 [6] = test: Induction of apoptosis in human HL60 cells assessed as nuclear fragmentation at 1 uM after 24 hrs by DAPI staining-based fluorescence microscopy; type: functional, cell-based
Method in brief: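 HL-60 or PC-3 cells treated at 1 µM for 24 h. Air-dried smears fixed in methanol at −20 °C for 20 min and stained with DAPI (1 µg/mL) for 20 min at room temperature in the dark. Mounted in 90% glycerol/PBS and examined by fluorescence microscopy for nuclear morphology.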

[7] = Therapeutic ratio of IC50 for african green monkey CV1 cells to IC50 for human HL60 cells; type: ADME, cell-based, HL-60; conditions: CV1 cells and HL60 cells, read-out: Ratio IC50
HL-60 [8] = test: Induction of apoptosis in human HL60 cells assessed as formation of apoptotic bodies at 1 uM after 24 hrs by scanning electron microscopy; type: functional, cell-based
Method in brief: (§5)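 HL-60 cells at 2 x 10^5/ml in 10% FCS medium exposed to 0.5 or 1 µM for 6–48 h; DMSO vehicle controls. Cells fixed in 2.5% glutaraldehyde in 0.1 M phosphate (pH 7.2) at 4 °C for 1 h, post-fixed in 1% OsO4 and ethanol-dehydrated. Critical-point dried, gold-coated, and imaged by SEM at 40 kV.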

HL-60 [9] = test: Induction of apoptosis in human HL60 cells assessed as decrease in size at 1 uM after 12 hrs by scanning electron microscopy; type: functional, cell-based; method in brief: as §5
HL-60 [10] = test: Inhibition of NF-kappaB expression in human HL60 cells at 1 uM after 24 hrs by Western blotting; type: functional, cell-based; method in brief: as §3
HL-60 [11] = test: Induction of apoptosis in human HL60 cells assessed as caspase9 activation using LEHD-AMC as substrate at 1 uM after 24 hrs by fluorimetry relative to control; type: functional
Method in brief: (§6)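 HL-60 cells (2 x 10^6) treated 24 h, washed and lysed. Caspase-3, -8 and -9 activities in lysates measured fluorometrically with a commercial caspase fluorescent assay kit. Two independent experiments, each in duplicate.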

HCT-15 = test: Growth inhibition of human HCT15 cells at 10 uM by sulforhodamine B assay; type: functional; conditions: read-out: GI; method in brief: as §2
HL-60 [12] = test: Induction of apoptosis in human HL60 cells assessed as increase of reactive oxygen species level at 1 uM after 24 hrs using DCFH-DA fluorescent dye based flow cytometric analysis relative to control; type: functional
Method in brief: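 HL-60 cells (1 x 10^5 per 1.5 mL) treated 24 h, then loaded with 10 µM H2DCFDA for 30 min at 37 °C. Washed twice in PBS and read in FL-1 (530 nm). Percentage of DCF-positive cells determined; mean ± SD of three experiments.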

HL-60 [13] = test: Induction of apoptosis in human HL60 cells at 0.5 uM after 48 hrs by scanning electron microscopy; type: functional, cell-based; method in brief: as §5
HL-60 [14] = test: Induction of apoptosis in human HL60 cells assessed as PARP cleavage at 1 uM after 24 hrs by Western blotting; type: functional, cell-based; method in brief: as §3
DU-145 = test: Growth inhibition of human DU145 cells at 10 uM by sulforhodamine B assay; type: functional; conditions: read-out: GI; method in brief: as §2
HL-60 [15] = test: Induction of apoptosis in human HL60 cells assessed as caspase3 activation using DEVD-AFC as substrate at 1 uM after 24 hrs by fluorimetry relative to control; type: functional; method in brief: as §6
HL-60 [16] = test: Cell cycle arrest in human HL60 cells assessed as accumulation at sub-G0 phase measuring DNA damage at 1 uM after 24 hrs using propidium iodide staining by flow cytometry (reference value: 1%); type: functional
Method in brief: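 HL-60 cells (1 x 10^5 per 1.5 mL) treated 24 h, then fixed in 70% cold ethanol at −20 °C overnight. RNase digestion (400 µg/ml) at 37 °C for 45 min, then propidium iodide (10 µg/ml) for 30 min. Flow cytometry on 10,000 events, FL2-A vs FL2-W, with doublet discrimination. Sub-G0 (hypodiploid) peak taken as apoptotic cells. Mean ± SD of three independent experiments.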

SiHa [17] = test: Growth inhibition of human SiHa cells after 48 hrs by MTT assay; type: functional, cell-based
HL-60 [18] = test: Induction of apoptosis in human HL60 cells assessed as non-viable necrotic cells at 1 uM after 24 hrs using Annexin V-FITC and propidium iodide staining by flow cytometry relative to control; type: functional; method in brief: as §4
HL-60 [19] = test: Induction of apoptosis in human HL60 cells assessed as DNA ladder formation at 10 uM after 24 hrs by agarose gel electrophoresis; type: functional, cell-based; method in brief: as §1
SW-620 = test: Growth inhibition of human SW620 cells at 10 uM by sulforhodamine B assay; type: functional; conditions: read-out: GI; method in brief: as §2

IC50 (HL-60 [1]): 0.08 µM
Compound: O=C(Nc1nc2ccc([N+](=O)[O-])cc2s1)c1cccnc1Nc1cc(F)c(F)c(F)c1
Activity (HeLa): inactive
inhibition of growth at 10 µM (A549): 27%
IC50 (CV-1): > 100 µM
inhibition (HL-60 [2]): inactive
Activity (HL-60 [3]): Active
inhibition of growth at 10 µM (SK-N-SH): 49%
Activity (HL-60 [4]): 8%
inhibition of growth at 10 µM (IMR-32): 72%
Activity (SiHa [5]): inactive
Activity (HL-60 [6]): Active
selectivity ratio [7]: > 1250
Activity (HL-60 [8]): Active
Activity (HL-60 [9]): Active
inhibition (HL-60 [10]): Active
fold change (FC) (HL-60 [11]): 2
inhibition of growth at 10 µM (HCT-15): 62%
Activity (HL-60 [12]): inactive
Activity (HL-60 [13]): inactive
Activity (HL-60 [14]): Active
inhibition of growth at 10 µM (DU-145): 39%
fold change (FC) (HL-60 [15]): 2
Activity (HL-60 [16]): 94%
IC50 (SiHa [17]): 36 µM
Activity (HL-60 [18]): 47%
Activity (HL-60 [19]): Active
inhibition of growth at 10 µM (SW-620): 70%
